Measurements published in ChEMBL document CHEMBL1773010, “Cytotoxic and apoptosis-inducing activities of limonoids from the seeds of Azadirachta indica (neem)” (J Nat Prod, 2011).

How the values were obtained:
Assay type in all cases: functional, cell-based
[1] = Cytotoxicity against human AZ-521 cells assessed as cell viability after 48 hrs by MTT assay; settings: AZ-521, 48 h
Summary of the method: (§1)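 Cells seeded at 3 × 10^3 per well and exposed to compounds from 1 × 10^-4 to 1 × 10^-6 M for 48 h. MTT was then added for 3 h, formazan dissolved in 0.04 M HCl in 2-propanol, and absorbance read at 570 nm against 630 nm. IC50 is the concentration giving 50% growth inhibition, from triplicate assays.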

A549 = assay: Cytotoxicity against human A549 cells assessed as cell viability after 48 hrs by MTT assay; settings: A549, 48 h; summary of the method: as §1
HL-60 = assay: Cytotoxicity against human HL60 cells assessed as cell viability after 48 hrs by MTT assay; settings: HL-60, 48 h; summary of the method: as §1
SK-BR-3 = assay: Cytotoxicity against human SK-BR-3 cells assessed as cell viability after 48 hrs by MTT assay; settings: SK-BR-3, 48 h; summary of the method: as §1
[2] = Cytotoxicity against human CRL1579 cells assessed as cell viability after 48 hrs by MTT assay; summary of the method: as §1

SMILES | IC50 [1] [µM] | IC50 (A549) [µM] | IC50 (HL-60) [µM] | IC50 (SK-BR-3) [µM] | IC50 [2] [µM]
COC(=O)C[C@H]1[C@]2(C)C3=C(C)[C@H](c4ccoc4)C[C@H]3O[C@@H]2[C@H](O)[C@@H]2[C@]1(C)C(=O)C=C[C@@]2(C)C(=O)OC [DEACETYLNIMBIN] | > 20 | > 20 | 11.6 | > 20 | > 20
C/C=C(/C)C(=O)O[C@H]1C[C@@H](O)[C@@]2(C)CO[C@H]3[C@H]4O[C@@H]5C[C@@H](c6ccoc6)C(C)=C5[C@@]4(C)[C@H](CC(=O)OC)[C@]1(C)[C@@H]32 | > 20 | > 20 | > 20 | > 20 | > 20
CC(=O)O[C@@H]1C[C@H]2C(C)(C)C(=O)C=C[C@]2(C)[C@H]2CC[C@]3(C)C(=C(O)C(=O)[C@H]3c3ccoc3)[C@@]21C | > 20 | > 20 | > 20 | > 20 | > 20
CC1(C)C(=O)C=C[C@]2(C)[C@H]3CC[C@@]4(C)[C@H](c5ccoc5)OC(=O)[C@H]5O[C@]54[C@]3(C)[C@H](O)C[C@@H]12 [DEACETYLGEDUNIN] | 16.9 | > 20 | > 20 | 12 | > 20
CC(=O)O[C@@H]1C[C@H]2C(C)(C)C(=O)C=C[C@]2(C)[C@H]2CC[C@]3(C)C(=CC[C@H]3[C@H]3COC(=O)C3)[C@@]21C | > 20 | > 20 | > 20 | > 20 | > 20
C/C=C(/C)C(=O)O[C@H]1C[C@@H](OC(C)=O)[C@@]2(C)CO[C@H]3[C@H]4O[C@@H]5C[C@@H](c6ccoc6)C(C)=C5[C@@]4(C)[C@H](CC(=O)OC)[C@]1(C)[C@@H]32 [SALANNIN] | > 20 | > 20 | > 20 | > 20 | > 20
CC(=O)O[C@@H]1C[C@H]2C(C)(C)C(=O)C=C[C@]2(C)[C@H]2CC[C@@]3(C)[C@H](c4ccoc4)OC(=O)[C@H]4O[C@]43[C@@]21C [GEDUNIN] | 16.9 | > 20 | 5.9 | 8.3 | > 20
CC(=O)O[C@@H]1C[C@H]2C(C)(C)C(=O)C=C[C@]2(C)[C@H]2CC[C@]3(C)C(=CC(=O)[C@@]3(O)c3ccoc3)[C@@]21C [17-HYDROXYAZADIRADIONE] | > 20 | > 20 | 12.4 | > 20 | > 20
CCC(C)C(=O)O[C@H]1C[C@@H](OC(C)=O)[C@@]2(C)CO[C@H]3[C@H]4O[C@@H]5C[C@@H](c6ccoc6)C(C)=C5[C@@]4(C)[C@H](CC(=O)OC)[C@]1(C)[C@@H]32 (some centres undefined) | > 20 | > 20 | 17.1 | > 20 | > 20
C/C=C(\C)C(=O)O[C@@H]1C[C@H](O)[C@]23CO[C@H](C(=O)OC)[C@H]2[C@](C)([C@]24O[C@@]2(C)[C@H]2C[C@@H]4O[C@@H]4OC=C[C@@]42O)[C@H](O)[C@@H]2OC[C@@]1(C(=O)OC)[C@H]23 [AZADIRACHTIN B] | > 20 | > 20 | > 20 | > 20 | > 20
CC(=O)O[C@@H]1C[C@H]2C(C)(C)C(=O)C=C[C@]2(C)[C@H]2CC[C@]3(C)C(=CC(=O)O[C@]3(O)c3ccoc3)[C@@]21C [NIMOLICINOL] | > 20 | > 20 | > 20 | > 20 | > 20
CC1(C)C(=O)C=C[C@]2(C)[C@H]3CC[C@]4(C)C(=CC(=O)O[C@@]4(O)c4ccoc4)[C@]3(C)[C@H](O)C[C@@H]12 | > 20 | > 20 | > 20 | > 20 | > 20
CC(=O)O[C@@H]1C[C@H]2C(C)(C)C(=O)C=C[C@]2(C)[C@H]2CC[C@]3(C)C(=CC(=O)[C@H]3C3=CCOC3=O)[C@@]21C [AZADIRADIONOLIDE] | > 20 | > 20 | > 20 | 11.5 | > 20
CCC(C)C(=O)O[C@H]1C[C@@H](OC(C)=O)[C@@]2(C(=O)OC)CO[C@H]3[C@@H](O)[C@@](C)([C@]45O[C@@]4(C)C4CC5O[C@@H]5C[C@@H](OC)C[C@]45O)[C@@H]4[C@@H](C(=O)OC)OC[C@@]14[C@@H]32 (some centres undefined) | > 20 | > 20 | > 20 | > 20 | > 20
COC(=O)C[C@H]1[C@]2(C)C3=C(C)[C@H](c4ccoc4)C[C@H]3O[C@@H]2[C@H](OC(C)=O)[C@@H]2[C@]1(C)C(=O)C=C[C@@]2(C)C(=O)OC [NIMBIN] | > 20 | > 20 | – | > 20 | 15.9
O=c1[nH]cc(F)c(=O)[nH]1 [FLUOROURACIL] | > 20 | > 20 | 9.1 | > 20 | > 20

SMILES | IC50 [1] [µM] | IC50 (A549) [µM] | IC50 (HL-60) [µM] | IC50 (SK-BR-3) [µM] | IC50 [2] [µM]
CC(=O)O[C@@H]1C[C@H]2C(C)(C)C(=O)C=C[C@]2(C)[C@H]2CC[C@]3(C)C(=CC(=O)[C@]3(O)c3ccoc3)[C@@]21C | > 20 | > 20 | > 20 | > 20 | 19.1
CC1(C)C(=O)C=C[C@]2(C)[C@H]3CC[C@]4(C)C(=CC(=O)[C@H]4c4ccoc4)[C@]3(C)[C@H](OC(=O)c3ccccc3)C[C@@H]12 | > 20 | > 20 | 5.3 | > 20 | 4
COC(=O)C[C@H]1[C@]2(C)C3=C(C)[C@H](c4ccoc4)C[C@H]3O[C@@H]2[C@H](OC(C)=O)[C@@H]2[C@]1(C)C(=O)C=C[C@@]2(C)O | > 20 | > 20 | > 20 | > 20 | > 20
CC(=O)O[C@@H]1C[C@H]2C(C)(C)C(=O)C=C[C@]2(C)[C@H]2CC[C@@]3(C)OC(=O)C=C3[C@@]21C | > 20 | > 20 | > 20 | > 20 | > 20
COC(=O)C[C@H]1[C@]2(C)C3=C(C)[C@H](c4ccoc4)C[C@H]3O[C@@H]2[C@@H]2OC[C@]3(C)[C@H](OC(C)=O)C[C@H](OC(=O)/C=C/c4ccccc4)[C@@]1(C)[C@@H]23 [OHCHININ ACETATE] | > 20 | > 20 | 9.9 | > 20 | > 20
CC(=O)O[C@@H]1C[C@H]2C(C)(C)C(=O)C=C[C@]2(C)[C@H]2CC[C@]3(C)C(=CC(=O)[C@H]3c3ccoc3)[C@@]21C [AZADIRADIONE] | > 20 | > 20 | 14.7 | 15.9 | > 20
CC(=O)O[C@@H]1C[C@H]2C(C)(C)C(=O)C=C[C@]2(C)[C@H]2CC[C@@]3(C)CC(=O)C=C3[C@@]21C [DESFURANOAZADIRADIONE] | > 20 | > 20 | 19.8 | > 20 | > 20
CCC(C)C(=O)O[C@H]1C[C@@H](OC(C)=O)[C@@]2(C(=O)OC)CO[C@H]3[C@@H](O)[C@@](C)([C@]45O[C@@]4(C)C4CC5O[C@@H]5C[C@H](OC)C[C@]45O)[C@@H]4[C@@H](C(=O)OC)OC[C@@]14[C@@H]32 (some centres undefined) [VEPAOL] | > 20 | > 20 | > 20 | > 20 | > 20
CC(=O)O[C@@H]1C[C@H]2C(C)(C)C(=O)C=C[C@]2(C)[C@H]2CC[C@@]3(C)[C@H](c4ccoc4)C(=O)[C@H]4O[C@]43[C@@]21C [EPOXYAZADIRADIONE] | > 20 | > 20 | 9.3 | 12.3 | > 20
CC1(C)C(=O)C=C[C@]2(C)[C@H]3CC[C@]4(C)C(=CC(=O)[C@H]4c4ccoc4)[C@]3(C)[C@H](O)C[C@@H]12 [NIMBOCINOL] | > 20 | > 20 | > 20 | > 20 | > 20
CC(=O)O[C@@H]1C[C@H]2C(C)(C)C(=O)C=C[C@]2(C)[C@H]2CC[C@@]3(C)C(c4ccoc4)=C(O)C(=O)[C@H]3[C@@]21C | > 20 | > 20 | > 20 | > 20 | > 20
C/C=C(/C)C(=O)O[C@H]1C[C@@H](OC(C)=O)[C@@]2(C)CO[C@H]3[C@H]4O[C@@H]5CC(=O)C(C)=C5[C@@]4(C)[C@H](CC(=O)OC)[C@]1(C)[C@@H]32 | > 20 | > 20 | > 20 | > 20 | > 20
CC=C(C)C(=O)O[C@@H]1[C@@H]2OC[C@]3(C)[C@H](OC(C)=O)C[C@H](O)[C@](C)([C@H]4CC[C@@](C)([C@@H](C)[C@H]5COC(=O)C5)C[C@]14C)[C@@H]23 | > 20 | > 20 | > 20 | > 20 | > 20
CC(=O)O[C@@H]1C[C@H]2C(C)(C)C(=O)C=C[C@]2(C)[C@H]2CC[C@]3(C)C(=CC(=O)[C@@H]3c3ccoc3)[C@@]21C [17-EPIAZADIRADIONE] | > 20 | > 20 | 12.6 | > 20 | > 20
CC=C(C)C(=O)O[C@H]1C[C@@H](OC(C)=O)[C@@]2(C(=O)OC)CO[C@H]3[C@H]4O[C@@H]5C6C[C@@H](O[C@@H]7OC=C[C@]67O)[C@]5(O)[C@@]4(C)[C@@H]4[C@@](OC)(C(=O)OC)OC[C@@]14[C@@H]32 | > 20 | > 20 | > 20 | > 20 | > 20
